Measurements: ChEMBL document CHEMBL3822438, “Chlorin p6-Based Water-Soluble Amino Acid Derivatives as Potent Photosensitizers for Photodynamic Therapy” (J Med Chem, 2016)
≈ marks a conversion by molar mass, not a printed value. Values belong to the compound of their own block, whether it stands above or below them. Calls of active or inactive are those of the source. The rule behind the calls is not given here.

Key:
[1] = Dark toxicity in mouse B16F10 cells assessed as cell viability after 48 hrs by cell counting kit-8 based spectrophotometric analysis; design: species or system B16-F10; conditions: mouse, B16F10 cells
How it was run: (§1)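 CCK-8 dark toxicity. 5×10^3 cells seeded in 10% FBS medium (A375 in DMEM, B16-F10 in RPMI 1640). Exposed to graded compound concentrations for 48 h at 37 °C, kept in the dark. Fresh medium and CCK-8 added for 1.5 h, then absorbance read at 450 nm to give IC50. Ratio is dark IC50 over IC50 under light.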

[2] = Dark toxicity in human A375 cells assessed as cell viability after 48 hrs by cell counting kit-8 based spectrophotometric analysis; design: species or system A-375; conditions: human, A375 cells; how it was run: as §1
[3] = Phototoxicity in mouse B16F10 cells assessed as cell viability after 24 hrs followed by irradiation with diode laser at 10 J/cm'2 measured after 24 hrs by cell counting kit-8 based spectrophotometric analysis; format: functional, B16-F10; conditions: Mus musculus, B16-F10, light or radiation study, 24 h
How it was run: (§2)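 Phototoxicity by CCK-8. Cells loaded with a range of compound concentrations for 24 h at 37 °C, irradiated with a 678 nm diode laser at 10 J/cm², then incubated a further 24 h. Viability read as absorbance at 450 nm after 1.5 h with CCK-8.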

[4] = Ratio of IC50 for dark toxicity to IC50 for phototoxicity in human A375 cells; format: cell-based, A-375; conditions: A375 cells, read-out: Ratio IC50; how it was run: as §1
A-375 [5] = assay: Phototoxicity in human A375 cells assessed as cell viability after 24 hrs followed by irradiation with diode laser at 10 J/cm'2 measured after 24 hrs by cell counting kit-8 based spectrophotometric analysis; format: functional; conditions: Homo sapiens, A-375, light or radiation study, 24 h; how it was run: as §2
[6] = Ratio of IC50 for dark toxicity to IC50 for phototoxicity in mouse B16F10 cells by cell counting kit-8 based spectrophotometric analysis; design: species or system B16-F10; conditions: B16F10 cells, read-out: Ratio IC50; how it was run: as §1
B16-F10 [7] = assay: Induction of apoptosis in mouse B16F10 cells assessed as early apoptotic cells at 5 uM after 24 hrs followed by irradiation with diode laser at 10 J/cm'2 by alexa fluor 488 annexin V/PI double staining based flow cytometry (reference value: 0.08%); format: functional
[8] = Drug uptake in mitochondria of mouse B16F10 cells at 10 uM incubated in dark for 24 hrs by mito tracker green FM dye based confocal microscopy; format: ADME; conditions: b16-f10, 24 h
[9] = Drug uptake in lysosomes of mouse B16F10 cells at 10 uM incubated in dark for 24 hrs by lyso tracker green dye based confocal microscopy; format: ADME, cell-based, Lysosome; conditions: b16-f10, 24 h
B16-F10 [10] = assay: (§3) Phototoxicity in mouse B16F10 cells assessed as cell viability after 24 hrs followed by irradiation with diode laser at 10 J/cm'2 measured after 24 hrs by MTT assay; format: functional, cell-based
How it was run: (§4)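 B16-F10 cells in RPMI 1640 with 10% FBS. Dark arm: compound for 48 h. Light arm: compound for 24 h, then 678 nm diode laser at 10 J/cm², then a further 24 h. Read-out by MTT for 4 h, formazan dissolved in DMSO, absorbance at 490 nm. Ratio is dark IC50 over light IC50.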

[11] = as §3; format: functional, cell-based, B16-F10; conditions: Mus musculus, B16-F10, light or radiation study, 24 h; how it was run: as §4
[12] = Ratio of IC50 for dark toxicity to IC50 for phototoxicity in human A375 cells by CCK-8 assay
[13] = Ratio of IC50 for test compound to IC50 for verteporfin for dark toxicity in mouse B16F10 cells by cell counting kit-8 based spectrophotometric analysis; design: species or system B16-F10; conditions: read-out: Ratio IC50
[14] = Aqueous solubility of the compound in PBS buffer at pH 7.4; format: physicochemical
[15] = Drug uptake in golgi apparatus of mouse B16F10 cells at 10 uM incubated in dark for 24 hrs by golgi tracker green dye based confocal microscopy; format: ADME, cell-based; conditions: b16-f10, 24 h
[16] = Dark toxicity in mouse B16F10 cells assessed as cell viability after 48 hrs by MTT assay; format: cell-based, B16-F10; conditions: mouse, B16F10 cells; how it was run: as §4
B16-F10 [17] = assay: Induction of apoptosis in mouse B16F10 cells assessed as necrotic/late apoptotic cells after 24 hrs followed by irradiation with diode laser at 10 J/cm'2 by alexa fluor 488 annexin V/PI double staining based flow cytometry; format: functional, cell-based
[18] = Drug uptake in nucleus of mouse B16F10 cells at 10 uM incubated in dark for 24 hrs by confocal microscopy; format: ADME, cell-based; conditions: b16-f10, 24 h
[19] = Antitumor activity against B16F10 cells implanted in C57BL/6 mouse assessed as survival time at 1 mg/kg, iv administered for 2 hrs followed by irradiation with laser at 150 J/cm'2 for 10 mins (reference value: 13 days); format: functional, B16-F10
[20] = Dark toxicity in mouse B16F10 cells assessed as reduction in cell surviving fraction at 50 to 300 uM after 48 hrs by cell counting kit-8 based spectrophotometric analysis; conditions: b16-f10, 48 h
How it was run: (§5)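 Survival fraction measured in the dark by CCK-8 after 48 h exposure at 37 °C to 300 µM or 50 µM. Cells were in 10% FBS medium (A375 in DMEM, B16-F10 in RPMI 1640). Viability read as absorbance at 450 nm after 1.5 h with CCK-8.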

[21] = Drug uptake in endoplasmic reticulum of mouse B16F10 cells at 10 uM incubated in dark for 24 hrs by ER tracker green dye based confocal microscopy; format: ADME, cell-based; conditions: b16-f10, 24 h
B16-F10 [22] = assay: Induction of apoptosis in mouse B16F10 cells assessed as necrotic/late apoptotic cells at 2 uM after 24 hrs followed by irradiation with diode laser at 10 J/cm'2 by alexa fluor 488 annexin V/PI double staining based flow cytometry (reference value: 1.94%); format: functional
A-375 [23] = assay: Dark toxicity in human A375 cells assessed as reduction in cell surviving fraction at 50 to 300 uM after 48 hrs by cell counting kit-8 based spectrophotometric analysis; conditions: a-375, 48 h; how it was run: as §5
A-375 [24] = assay: Phototoxicity in human A375 cells assessed as reduction in cell surviving fraction by irradiation with diode laser at 10 J/cm'2 after 24 hrs by cell counting kit-8 based spectrophotometric analysis; format: functional
How it was run: (§6)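 Survival fraction after PDT. Cells held 24 h at 2 µM or 0.2 µM, irradiated at 678 nm with 10 J/cm², then cultured another 24 h. Viability measured by CCK-8 at 450 nm.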

B16-F10 [25] = assay: Induction of apoptosis in mouse B16F10 cells assessed as early apoptotic cells at 2 uM after 24 hrs followed by irradiation with diode laser at 10 J/cm'2 by alexa fluor 488 annexin V/PI double staining based flow cytometry (reference value: 0.08%); format: functional
B16-F10 [26] = assay: Antitumor activity against B16F10 cells implanted in C57BL/6 mouse assessed as tumor growth inhibition at 1 mg/kg, iv administered for 2 hrs followed by irradiation with laser at 150 J/cm'2 for 10 mins; format: functional, organism-based
How it was run: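 B16-F10 cells (2×10^4) inoculated subcutaneously into the right thigh of male C57BL/6 mice aged 6-8 weeks. Mice with tumours 6-8 mm in diameter were used, 5 per group. Irradiation at 678 nm diode laser, 250 mW/cm² for 10 min, 2 h after i.v. dosing. Tumour volume measured by caliper as (W²×L)/2. Survival recorded daily and analysed by Kaplan-Meier with log-rank test.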

B16-F10 [27] = assay: Phototoxicity in mouse B16F10 cells assessed as reduction in cell surviving fraction by irradiation with diode laser at 10 J/cm'2 at 5 uM after 24 hrs by cell counting kit-8 based spectrophotometric analysis; format: functional
How it was run: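 B16-F10 cells exposed to 5 µM for 24 h, then given varying 678 nm laser light doses. After a further 24 h, survival fraction was read by CCK-8 absorbance at 450 nm.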

B16-F10 [28] = assay: Induction of apoptosis in mouse B16F10 cells assessed as necrotic/late apoptotic cells at 5 uM after 24 hrs followed by irradiation with diode laser at 10 J/cm'2 by alexa fluor 488 annexin V/PI double staining based flow cytometry (reference value: 1.94%); format: functional
[29] = Ratio of IC50 for test compound to IC50 for verteporfin for dark toxicity in human A375 cells by cell counting kit-8 based spectrophotometric analysis; design: species or system A-375; conditions: read-out: Ratio IC50
[30] = Ratio of IC50 for dark toxicity to IC50 for phototoxicity in mouse B16F10 cells by MTT assay; format: cell-based, B16-F10; conditions: B16F10 cells, read-out: Ratio IC50; how it was run: as §4
B16-F10 [31] = assay: Phototoxicity in mouse B16F10 cells assessed as reduction in cell surviving fraction by irradiation with diode laser at 10 J/cm'2 after 24 hrs by cell counting kit-8 based spectrophotometric analysis; format: functional; how it was run: as §6

Structure (SMILES): CCC1=C(C)c2cc3[nH]c(cc4nc(c(C(=O)OC)c5[nH]c(cc1n2)c(C)c5C(=O)OC)C(CCC(=O)O)=C4C)[C@@]1(C)C3=CC=C(C(=O)OC)[C@H]1C(=O)OC
IC50 at 48 h [1]: 15.3 µM | IC50 at 48 h [2]: 22.8 µM | IC50 [3]: 0.92 µM | selectivity ratio [4]: 15.5 | IC50 (A-375 [5]): 1.47 µM | selectivity ratio [6]: 16.7

Structure (SMILES): CCC1=C(C)c2cc3[nH]c(cc4nc(c(C(=O)OC)c5[nH]c(cc1n2)c(C)c5C(=O)OC)C(CCC(=O)N[C@@H](CC(=O)O)C(=O)O)=C4C)[C@@]1(C)C3=CC=C(C(=O)OC)[C@H]1C(=O)OC
IC50 at 48 h [1]: 271 µM | IC50 at 48 h [2]: > 300 µM | IC50 [3]: 2.29 µM | selectivity ratio [4]: > 99.3 | IC50 (A-375 [5]): 3.02 µM | selectivity ratio [6]: 118

Structure (SMILES): C=Cc1c(C)c2cc3nc(c(C(=O)OC)c4[nH]c(cc5nc(cc1[nH]2)C(C)=C5CC)c(C)c4C(=O)OC)[C@@H](CCC(=O)N[C@@H](CC(=O)O)C(=O)O)[C@@H]3C
Activity (B16-F10 [7]): 5.61% | Drug uptake [8]: Active | Drug uptake [9]: Active | IC50 at 48 h [1]: > 300 µM | Activity (B16-F10 [10]): Dose-dependent effect | IC50 [11]: 0.75 µM | IC50 at 48 h [2]: > 300 µM | selectivity ratio [12]: > 306 | selectivity ratio [13]: > 8.3 | solubility [14]: 41.7 µM (≈ 30.3 µg/mL) | Drug uptake [15]: Active | IC50 at 48 h [16]: > 300 µM | Activity (B16-F10 [17]): Dose-dependent effect | Drug uptake [18]: Not Active | MST [19]: 21 days | Activity [20]: Non-toxic | Drug uptake [21]: Active | Activity (B16-F10 [22]): 68.23% | Activity (A-375 [23]): Non-toxic | Activity (A-375 [24]): Dose-dependent effect | Activity (B16-F10 [25]): 0.3% | TGI (B16-F10 [26]): Active | Activity (B16-F10 [27]): Active | Activity (B16-F10 [28]): 82.05% | IC50 [3]: 0.68 µM | selectivity ratio [29]: > 8.3 | selectivity ratio [4]: > 306 | IC50 (A-375 [5]): 0.98 µM | selectivity ratio [30]: > 400 | selectivity ratio [6]: > 441 | Activity (B16-F10 [31]): Dose-dependent effect

solubility [14]: < 1.6 µM
Structure (SMILES): C=Cc1c(C)c2cc3nc(c(C(=O)OC)c4[nH]c(cc5nc(cc1[nH]2)C(C)=C5CC)c(C)c4C(=O)OC)[C@@H](CCC(=O)O)[C@@H]3C
IC50 at 48 h [1]: 15.7 µM | IC50 at 48 h [2]: 31.3 µM | IC50 [3]: 0.3 µM | selectivity ratio [4]: 60.2 | IC50 (A-375 [5]): 0.52 µM | selectivity ratio [6]: 52.2
